These results are taken from the EternaBench riboswitch data.

The test system of this data set is MS2 coat protein. Kind of data set: apparent Kd, MS2 coat protein; higher = weaker binding; RNA-MaP array; FMN 200 µM where present. The essentials:
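Green signal was scaled to red-channel RNA signal and control-cluster median Fmax, and the apparent Kd was taken as the median of filtered per-cluster binding-curve fits. The binding series used SNAP-549-labelled MS2 coat protein from 0.7 or 1.5 nM, doubling to 3 µM, on designs transcribed by stalled E. coli RNA polymerase on Illumina sequencing-chip clusters. Each series ran without and then with constant ligand in 100 mM Tris-HCl pH 7.5, 80 mM KCl, 4 mM MgCl2, BSA, DTT, yeast tRNA and Tween-20.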

[1] abbreviates: designed as: OFF switch for flavin mononucleotide, no ligand.
The mark [2] stands for this setting: ligand present: flavin mononucleotide, designed as: OFF switch for flavin mononucleotide.
[3] abbreviates: designed as: ON switch for flavin mononucleotide, no ligand.
Where [4] appears, read: ligand present: flavin mononucleotide, designed as: ON switch for flavin mononucleotide.

As to “AAUUUACAUGAGGAUCACCCAUGUCAGGAUAUGGUUUUAUUUUUUUCUUUUCUUGAUUCCAGAAGGGACAGUUA”, the apparent Kd (in general, the concentration giving half-maximal binding under the conditions of the assay) is 114 nM under setting [1] and 63.9 nM under setting [2].

“GUGCCUUGGAAGAAGGCCGUAUGCAAAGCAUACGGAGGAUAUUCAUACCGGAAACGGACAUGAGGAUCACCCAUGUGGCACAAA”: the “apparent Kd” value by setting is: under setting [3], 13 nM; under setting [4], 6.24 nM.

Turning to “AUUGAUGUUGAGGAUAUGCUUUUAUUUAUAAUAGCAGAAGGCGAUACAUGAGGAUCACCCAUGUUCAUGGUUUU”, the “apparent Kd” value runs as follows: under setting [1], 24.9 nM; under setting [2], 33.6 nM.

As to “CCGAAUAAGCAGGAUAUCGAAUCGGAGACGAUUCGAGAAGGGUUAACAUGAGGAUCACCCAUGUUCCUUAACGG”, the “apparent Kd” value is 19.1 nM under setting [1] and 20.8 nM under setting [2].

“GGGUACAUCGGAGGAUAUCAUGUAUAUACAUGAGGAUCACCCAUGUCGAUGGAGACAUCGGAGAUUGAGAAGGCCGAUGUACCG”: the “apparent Kd” value is 826 nM under setting [3] and 31.5 nM under setting [4].

Turning to “GGAUAUGUCGUCUACAUGAGGAUCACCCAUGUUGAUAAACAUGAGGAUAUUGAUAAGAAUUGUAUCGAGAAGGUAUGUAGGUCC”, the “apparent Kd” value turned out to be 106 nM under setting [3] and 89.5 nM under setting [4].

With “GGACGUCACAUUUACAUGAGGAUCACCCAUGUCUCUUGACAUGAGGAUAUGUAUACGAAUCGUAUACAGAAGGCAUGGACGUCC”, the “apparent Kd” value under setting [3] was 1100 nM and the “apparent Kd” value under setting [4] stood at 153 nM.

In the case of “GCUAUUGGCUAAGGAUAUGGAUACAUGAGGAUCACCCAUGUAAGAAUUGUGAUCAUAUAAAUGAUCCAGAAGGUAGCUGUUAGC”, the “apparent Kd” value reads like this: under setting [1], 280 nM; under setting [2], 502 nM.

Consider “AGUUGGCGAGGAUAUACAUGAGGAUCACCCAUGUGAGAGAAAAAAAGGAGAAAAAAAAGUAGAAGGCGCUGACA”, for which the “apparent Kd” value runs as follows: under setting [1], 37.5 nM; under setting [2], 120 nM.

As for “AGCGUAUGAACAUGAGGAUCACCCAUGUAAACGGAAACGAAUGAGGAUAUCGAUAGCAAAGCUAUCGAGAAGGCAUGGGACGCU”, the “apparent Kd” value is 159 nM under setting [3] and 36.4 nM under setting [4].

As to “UCUAAUUAGUGAGGAUAUACAUAAUUUAUAACUGUAGAAGGCACAAACCUCAAGACAUGAGGAUCACCCAUGUGGUAUUUAGAU”, the “apparent Kd” value reads like this: under setting [1], 150 nM; under setting [2], 354 nM.

In the case of “AAGAGCGAUUCUCCCUUCCUACAUGAGGAUCACCCAUGUACGAGAAGGCGCCGCGUAUACAACGGUGAGGAUAUCGUGCGUUAC”, the “apparent Kd” value is 4.45 nM under setting [1] and 4.98 nM under setting [2].

Turning to “GCUACUUAUUUUAAGUAUGAUUUACUAGAAGGUAGAUACAUGAGGAUCACCCAUGUUUAGAGUUCUAAGGAUAUAGUUUGUAGC”, the “apparent Kd” value is 7.81 nM under setting [3] and 7.57 nM under setting [4].

Consider “GGGUACAUCGGAGGAUAUCACGUAAAUACAUGAGGAUCACCCAUGUCGAUGGAGACAUCGGAGAUUGAGAAGGCCGAUGUACCG”, for which the “apparent Kd” value runs as follows: under setting [3], 7.6 nM; under setting [4], 5.33 nM.

Take “CGCUCAAUUACUUAGGAUAGAAUCAGAAGGCGUAACAUGAGGAUCACCCAUGUAUAGACGUGUAACGAGGAUAUGAAUUGAGCG”: the “apparent Kd” value under setting [1] turned out to be 5.36 nM and the “apparent Kd” value under setting [2] was 5.34 nM.

On to “ACUAUACGAGGAUAUACUGACGGGCCUCGGGCGUCCCUGCGACAUGAGGAUCACCCAUGUAGAAGGCGUAUACU”, for which the “apparent Kd” value is, setting by setting: under setting [1], 39.2 nM; under setting [2], 92.8 nM.

Regarding “UACUUCCGAGGAUAUACAUGAGGAUCACCCAUGUGCUUCAGCAUCUAAUGAUGCAUGGGUAGAAGGCGGUAGUU”, the “apparent Kd” value by setting is: under setting [1], 58.5 nM; under setting [2], 68.1 nM.

As for “GCGUUGAUGUAGAAGGUACAUGAAUACUUUUAAUACCUCAAGUAACAUGAGGAUCACCCAUGUAGUAAGGAUAUACAUGAACGC”, the “apparent Kd” value reads like this: under setting [3], 34.7 nM; under setting [4], 29.5 nM.

On to “UUGAUAAGGAGAGGAUAUUGACAUGAGGAUCACCCAUGUACAUGGGAGUGUUUACUGAAUUCUUACGAGAAGGCUUACAUAUUU”, for which the “apparent Kd” value reads like this: under setting [1], 245 nM; under setting [2], 166 nM.

For “UUAAUCUAUACAGGAUAUCCAUACGCUGCAUACGGAGAAGGGUAACAAUCAUGAGGACAUGAGGAUCACCCAUGUUCUGAGCAU”, the “apparent Kd” value came to 11.7 nM under setting [3] and 10.7 nM under setting [4].

Take “UGUCAGAUGGUAGGAUAUCCAUAUCGCGUGUCCCUUUCCUAACAUGAGGAUCACCCAUGUCGGUGGGAGAAGGGCCGUAUGGUG”: the “apparent Kd” value worked out at 13.2 nM under setting [1] and 12.1 nM under setting [2].

For “AAUUAUUGAUGAGGAUAUUGUGGUGAAACACGACGAGAAGGCAUAUGUCACAUGAGGAUCACCCAUGUGAGCCUUGUGGAUAUA”, the “apparent Kd” value amounted to 52 nM under setting [1] and 112 nM under setting [2].

On to “AGAUAUGAUGCAGGAUAUCUAUCUUGAAUGAGGAGAGAAGGGCAAGCAGAGAGAUAAGCCUUAUUACAUGAGGAUCACCCAUGU”, for which the “apparent Kd” value came out at 10.3 nM under setting [1] and 8.56 nM under setting [2].
